Source: paper PMC8258284 (Infection & Chemotherapy, 2021)
“And” between values parts separate entries of the source, which are not always exact repeats. Identical values can stand only once. “Also recorded” adds a separate entry of the source. Counter-ions that a name gives are not always drawn. Marks after values point to notes of the source that are not given here.

Experiments:
[1] = Ex vivo skin permeation and retention test; format: in vitro ADME, mice
THP-1 cell = THP-1 cell toxicity; format: cell-based, Human
Procedure, shortened: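 Non-infected THP-1 cells were PMA-transformed (72 h) and seeded at 8 × 10^5 cells/mL. Treated 24 h with NE serial dilutions (1:2–1:1,000), vehicle, or ClAlPc/PM solutions. Irradiated at 37°C with 400–700 nm light, 32 min, 5 J/cm2, or left non-irradiated, then incubated 24 h in the dark. Viability read by MTT; % toxicity calculated relative to untreated controls.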

[2] = tested on: Intracellular amastigotes of L. (V.) braziliensis; assay: Intracellular amastigote inhibition in transformed THP-1 cells; format: cell-based, Leishmania (Viannia) braziliensis
Procedure, shortened: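 PMA-differentiated (72 h) THP-1 cells infected with latent-phase L. (V.) braziliensis MHOM/BR/75/M2903 promastigotes, 8 × 10^5 cells/mL. Exposed 24 h to NE serial dilutions (1:2–1:1,000), vehicle, ClAlPc (0.04–20 µM) or PM (244.0–121,827.0 µM) solutions. Then 400–700 nm light, 32°C, 32 min, 5 J/cm2, or kept non-irradiated, followed by 24 h dark. Giemsa counts of infected/uninfected cells give % inhibition versus untreated controls. PI = % inhibition at 0 J/cm2 / % at 5 J/cm2.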

[3] = tested on: Promastigotes of L. (V.) braziliensis (MHOM/BR/75/M2903); assay: Promastigote inhibition; format: cell-based, Leishmania (Viannia) braziliensis
cutaneous leishmaniasis = conditions: different CL topical formulations alone or combined; cited from earlier work
[4] = format: in vivo, BALB/c mice; conditions: range over organs after topical NE treatment; listed as PM
Procedure, shortened: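 Healthy female BALB/c mice, 7–9 weeks (N = 3/group), received 50 μL NE topically at the tail base every three days for 15 days. ClAlPc groups were irradiated (672 ± 40 nm, 7 min, 20 J/cm2) 30 min post-application. Six days after treatment, liver, spleen, kidney and treated skin (20–25 mg) were macerated, sonicated and centrifuged 10 min at 10,000 rpm. Supernatants were taken up in Trizma buffer pH 7.8, and PM was measured by C18 HPLC after 1-fluoro-2,4-dinitrobenzene derivatization.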

[5] = dilution 1,000, PDT + (5 J/cm^2)
[6] = dilution 100 (0.4 µM ClAlPc), PDT + (5 J/cm^2)

Row | Compound | % of inhibition (mean ± SD), THP-1 cell (THP-1 cell; dilution 2, PDT + (5 J/cm^2)) | % of inhibition (mean ± SD), THP-1 cell (THP-1 cell; dilution 2, PDT −) | % of inhibition (mean ± SD), THP-1 cell (THP-1 cell; dilution 10, PDT + (5 J/cm^2)) | % of inhibition (mean ± SD), THP-1 cell (THP-1 cell; dilution 10, PDT −) | % of inhibition (mean ± SD), THP-1 cell (THP-1 cell; dilution 100, PDT + (5 J/cm^2)) | % of inhibition (mean ± SD), THP-1 cell (THP-1 cell; dilution 100, PDT −) | % of inhibition (mean ± SD), THP-1 cell (THP-1 cell; [5]) | % of inhibition (mean ± SD), THP-1 cell (THP-1 cell; dilution 1,000, PDT −) | % of inhibition (mean ± SD), Intracellular amastigotes ([2]; dilution 50, PDT + (5 J/cm^2)) | % of inhibition (mean ± SD), Intracellular amastigotes ([2]; dilution 50, PDT −) | % of inhibition (mean ± SD), Intracellular amastigotes [2, 6] | % of inhibition (mean ± SD), Intracellular amastigotes ([2]; dilution 100, PDT −) | % of inhibition (mean ± SD), Intracellular amastigotes ([2]; dilution 300, PDT + (5 J/cm^2)) | % of inhibition (mean ± SD), Intracellular amastigotes ([2]; dilution 300, PDT −) | % of inhibition (mean ± SD), Intracellular amastigotes ([2]; dilution 500, PDT + (5 J/cm^2)) | % of inhibition (mean ± SD), Intracellular amastigotes ([2]; dilution 500, PDT −) | % of inhibition (mean ± SD), Promastigotes ([3]; dilution 2, PDT + (5 J/cm^2)) | % of inhibition (mean ± SD), Promastigotes ([3]; dilution 2, PDT −) | % of inhibition (mean ± SD), Promastigotes ([3]; dilution 10, PDT + (5 J/cm^2)) | % of inhibition (mean ± SD), Promastigotes ([3]; dilution 10, PDT −) | also measured
1 | chloroaluminium phthalocyanine [ClAlPc (s)] | 97.8 ± 0.6% | 4.5 ± 1.7% | 97.6 ± 0.5% | 0% | 49.1 ± 4.8% | 0% | 13.8 ± 4.1% | 0% | 93.4 ± 2.8% | 2.8 ± 0.3% | 65.8 ± 4.7% | 0.5 ± 0.8% | 21.8 ± 7.0^a % | 0.4 ± 0.0% | 6.9 ± 2.1^a % | 0% | 100% | 0.3 ± 0.7% | 100% | 1.0 ± 1.0% | ClAlPc retained in the epidermis/dermis ([1]; after 24 h): 26.27 μM/cm^2; ClAlPc retained by the stratum corneum ([1]; after 24 h, tape stripping): 143.97 μM/cm^2; ClAlPc skin permeation (receptor compartment) ([1]; any time point up to 24 h): No skin ClAlPc permeation was observed; also recorded: did not permeate through the skin; % of inhibition (mean ± SD), Promastigotes ([3]; dilution 100, PDT −): 0%; % of inhibition (mean ± SD), Promastigotes [3, 5]: 0%; % of inhibition (mean ± SD), Promastigotes ([3]; dilution 1,000, PDT −): 0%
2 | NC[C@@H]1O[C@H](O[C@H]2[C@@H](O)[C@H](O[C@@H]3[C@@H](O)[C@H](N)C[C@H](N)[C@H]3O[C@H]3O[C@H](CO)[C@@H](O)[C@H](O)[C@H]3N)O[C@@H]2CO)[C@H](N)[C@@H](O)[C@@H]1O [PM (s), paromomycin sulfate] | 78.7 ± 5.3% | 79.2 ± 3.0% | 34.3 ± 5.2% | 33.1 ± 3.5% | 18.6 ± 5.1% | 17.9 ± 8.0^a % | 0.7 ± 1.0% | 0.3 ± 0.6% | 54.1 ± 2.6% | 60.6 ± 2.4% | 46.6 ± 2.8% | 48.5 ± 5.8% | 30.3 ± 2.8% | 27.3 ± 8.1% | 0% | 2.3 ± 1.1% | 78.7 ± 5.9% | 78.5 ± 3.3% | 98.5 ± 1.4% | 98.4 ± 1.6% | Healing rates (clinical efficacy) (cutaneous leishmaniasis): 53.3 to 90.0%; % of inhibition (mean ± SD), Promastigotes [3, 6]: 99.9 ± 0.0%; % of inhibition (mean ± SD), Promastigotes ([3]; dilution 100, PDT −): 99.9 ± 0.0%; % of inhibition (mean ± SD), Promastigotes [3, 5]: 100%; % of inhibition (mean ± SD), Promastigotes ([3]; dilution 1,000, PDT −): 100%; Concentrations of PM detected in organs [4]: 27.3 - 292.5 μM/25 mg and 27.26 - 292.49 μM/25 mg
